Test results as given in ChEMBL document CHEMBL5724801, “EUbOPEN Chemogenomics Library - Multiplex” (2024).
Where “and” joins values, the source holds several entries; their conditions need not be identical. Identical values can stand only once.

Columns and labels:
[1] = tested on: U2OS; assay: Multiplex assay against U2OS; type: toxicity, cell-based; details: human
Procedure, shortened: (§1)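 Tubulin, mitochondrial-mass and membrane-permeability phenotypes are per cents of healthy-nucleus cells. Cells were gated by CellPathfinder machine learning into Hoechst high-intensity objects or normal cells, normal cells into healthy, pyknosed or fragmented nuclei, and pyknosed cells into mitotic or apoptotic. Before that, live cells stained at seeding with Hoechst33342, BioTracker Green Microtubule Cytoskeleton Dye, MitoTracker Red and Annexin V Alexa Fluor 680 were imaged on a CQ1 microscope at 37°C and 5% CO2 after compound addition.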

[2] = tested on: Fibroblast; assay: Multiplex assay against human fibroblast; type: toxicity, cell-based; procedure, shortened: as §1
[3] = 24 h, 1 µM, compound concentration 1 uM
[4] = 24 h, 10 µM, compound concentration 10 uM
[5] = 48 h, 1 µM, compound concentration 1 uM
[6] = 48 h, 10 µM, compound concentration 10 uM
[7] = 12 h, 1 µM, compound concentration 1 uM
[8] = 12 h, 10 µM, compound concentration 10 uM

## Cc1ccccc1C(=O)Nc1ccc(C(=O)N2CCCC(N(C)C)c3ccccc32)cc1.Cl (stereo not drawn)
[1]; [3]
  Total Cell Count: 333 and 192
[1]; [4]
  Population Apoptotic (%): 71% and 46%
  Population Fragmented Nuclei (%): 16% and 27%
  Population Healthy Nuclei (%): 51% and 53%
  Population Hoechst High Intensity Objects (%): 4% and 5%
  Population Membrane Permeable-Phenotype (%): 16% and 18%
  Population Mitochondria Different-Phenotype (%): 14% and 18%
  Population Mitotic Cells (%): 28% and 53%
  Population Normal (%): 95% and 94%
  Population Pyknosed Nuclei (%): 31% and 18%
  Population Tubulin-Different-Phenotype (%): 6% and 18%
  Total Cell Count: 211 and 73
[1]; [5]
  Population Apoptotic (%): 85% and 83%
  Population Fragmented Nuclei (%): 14% and 15%
  Population Healthy Nuclei (%): 71% and 72%
  Population Hoechst High Intensity Objects (%): 1%
  Population Membrane Permeable-Phenotype (%): 5% and 7%
  Population Mitochondria Different-Phenotype (%): 3% and 5%
  Population Mitotic Cells (%): 14% and 16%
  Population Normal (%): 98%
  Population Pyknosed Nuclei (%): 13% and 12%
  Population Tubulin-Different-Phenotype (%): 3% and 4%
  Total Cell Count: 414 and 248
[1]; [6]
  Population Apoptotic (%): 71% and 84%
  Population Fragmented Nuclei (%): 28%
  Population Healthy Nuclei (%): 43% and 42%
  Population Hoechst High Intensity Objects (%): 8%
  Population Membrane Permeable-Phenotype (%): 17% and 11%
  Population Mitotic Cells (%): 28% and 16%
  Population Normal (%): 91%
  Population Pyknosed Nuclei (%): 28% and 29%
  Population Tubulin-Different-Phenotype (%): 7% and 13%
  Total Cell Count: 206 and 93
[2]; [7]
  Population Apoptotic (%): 52% and 36%
  Population Fragmented Nuclei (%): 16% and 22%
  Population Healthy Nuclei (%): 71% and 55%
  Population Hoechst High Intensity Objects (%): 0% and 1%
  Population Membrane Permeable-Phenotype (%): 0% and 10%
  Population Mitochondria Different-Phenotype (%): 5% and 3%
  Population Mitotic Cells (%): 47% and 63%
  Population Normal (%): 100% and 98%
  Population Pyknosed Nuclei (%): 12% and 21%
  Population Tubulin-Different-Phenotype (%): 31% and 45%
  Total Cell Count: 167 and 155
[2]; [8]
  Population Apoptotic (%): 58% and 45%
  Population Fragmented Nuclei (%): 26% and 29%
  Population Healthy Nuclei (%): 50% and 47%
  Population Hoechst High Intensity Objects (%): 1% and 4%
  Population Membrane Permeable-Phenotype (%): 1% and 4%
  Population Mitochondria Different-Phenotype (%): 12%
  Population Mitotic Cells (%): 41% and 54%
  Population Normal (%): 98% and 95%
  Population Pyknosed Nuclei (%): 22% and 23%
  Population Tubulin-Different-Phenotype (%): 70% and 61%
  Total Cell Count: 108 and 109
[2]; [3]
  Population Apoptotic (%): 38% and 43%
  Population Fragmented Nuclei (%): 15% and 28%
  Population Healthy Nuclei (%): 76% and 49%
  Population Hoechst High Intensity Objects (%): 1% and 5%
  Population Membrane Permeable-Phenotype (%): 0% and 8%
  Population Mitochondria Different-Phenotype (%): 8% and 2%
  Population Mitotic Cells (%): 61% and 56%
  Population Normal (%): 98% and 94%
  Population Pyknosed Nuclei (%): 8% and 21%
  Population Tubulin-Different-Phenotype (%): 30% and 50%
  Total Cell Count: 160 and 157
[2]; [4]
  Population Apoptotic (%): 58% and 57%
  Population Fragmented Nuclei (%): 30% and 37%
  Population Healthy Nuclei (%): 58% and 42%
  Population Hoechst High Intensity Objects (%): 1% and 4%
  Population Membrane Permeable-Phenotype (%): 0% and 9%
  Population Mitochondria Different-Phenotype (%): 12% and 11%
  Population Mitotic Cells (%): 41% and 42%
  Population Normal (%): 98% and 95%
  Population Pyknosed Nuclei (%): 11% and 20%
  Population Tubulin-Different-Phenotype (%): 68% and 72%
  Total Cell Count: 111 and 107
[2]; [5]
  Population Apoptotic (%): 33% and 53%
  Population Fragmented Nuclei (%): 13% and 32%
  Population Healthy Nuclei (%): 79% and 50%
  Population Hoechst High Intensity Objects (%): 3%
  Population Membrane Permeable-Phenotype (%): 0% and 8%
  Population Mitochondria Different-Phenotype (%): 4% and 5%
  Population Mitotic Cells (%): 66% and 46%
  Population Normal (%): 96%
  Population Pyknosed Nuclei (%): 7% and 17%
  Population Tubulin-Different-Phenotype (%): 28% and 54%
  Total Cell Count: 158 and 155
[2]; [6]
  Population Apoptotic (%): 91% and 73%
  Population Fragmented Nuclei (%): 24% and 43%
  Population Healthy Nuclei (%): 60% and 43%
  Population Hoechst High Intensity Objects (%): 7% and 3%
  Population Membrane Permeable-Phenotype (%): 0% and 8%
  Population Mitochondria Different-Phenotype (%): 12% and 14%
  Population Normal (%): 92% and 96%
  Population Pyknosed Nuclei (%): 14% and 13%
  Population Tubulin-Different-Phenotype (%): 51% and 70%
  Total Cell Count: 88 and 113
